ATG4B inhibitor – ATG4B protease inhibitors, primary screen, biochemical, fluorescence, uHTS | AID 504462, 2011 | inhibition, % at 8.33 µM | actives 0.51% (n = 340,000) | Cysteine protease ATG4B (Homo sapiens), Q9Y4P1 | ATG4B cleavage of LC3-PLA2, NBD-HPC fluorescence, 1 h; in the data active = inhibition above about 40%
TbMetRS inhib – T. brucei MetRS inhibitors, primary screen, biochemical, luminescence | methionyl-tRNA synthetase (Trypanosoma brucei brucei) | purified T. brucei MetRS, ATP depletion, Kinase-Glo luminescence | inhibition, % at 11.9 µM | actives 0.4% (n = 360,000) | AID 624268, 2012;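 active = inhibition above a per-plate cutoff of the control wells' mean inhibition plus 3 SD, cut at about 5.5% in these data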;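 also: 0% = DMSO wells median and 100% = median of wells with control inhibitor compound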
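Assay system: T. brucei methionyl-tRNA synthetase, purified | Medium: HEPES buffer with MgCl2, KCl, DTT, spermine, BSA, pyrophosphatase | Compound: 11.9 µM single point | Incubation: 15 min enzyme-compound preincubation, 2 h reaction, 10 min detection, 25 °C | Measured by: Kinase-Glo luciferase luminescence reporting remaining unconsumed ATP | Measure: % inhibition normalized to control-well medians | Replication: Singlicate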
UCH37 DUB inh – inhibitors of human UCH37 deubiquitinase, primary screen, biochemical, Ub-AMC cleavage, fluorescence | Ubiquitin carboxyl-terminal hydrolase isozyme L5 (Homo sapiens), Q9Y5K5 | purified proteasome/UCH37 | inhibition, % (concentration not given with the values) | actives 0.33% (n = 330,000) | AID 588478, 2011;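 active = mean inhibition over replicate wells above about 20%, limit read from the data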;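 also: 0% = compound-free wells with enzyme and 100% = wells lacking proteasome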
Target sequence (Q9Y5K5 whole entry, looked up): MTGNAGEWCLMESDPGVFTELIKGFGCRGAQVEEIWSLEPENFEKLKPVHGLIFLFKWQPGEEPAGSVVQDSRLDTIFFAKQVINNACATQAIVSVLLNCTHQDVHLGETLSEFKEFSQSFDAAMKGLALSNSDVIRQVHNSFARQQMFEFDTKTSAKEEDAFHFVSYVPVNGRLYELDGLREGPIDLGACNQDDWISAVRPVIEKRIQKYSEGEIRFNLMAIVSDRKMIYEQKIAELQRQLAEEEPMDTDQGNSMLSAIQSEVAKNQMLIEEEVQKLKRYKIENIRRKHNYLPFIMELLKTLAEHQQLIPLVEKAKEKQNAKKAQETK
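Schedule: 30 min plus 25 min, room temperature / Material: human UCH37 within purified proteasomes / Technique: AMC fluorescence intensity at 355/460 nm / Buffer or medium: pH 7.4 Tris-HCl (50 mM) with ovalbumin, ATP-MgCl2, DTT / Controls: wells without proteasome as full block, compound-free enzyme plus substrate as uninhibited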
Rin1-Abl PPI inh – inhibitors of Rin1-Abl protein binding, primary screen, biochemical, TR-FRET; Tyrosine-protein kinase ABL1 (Homo sapiens) + Ras and Rab interactor 1 (Homo sapiens), …; inhibition, % at 7.35 µM; actives 0.4% (n = 360,000); in the data active = inhibition above about 5%, passing the limit was not always enough
ATG4B conf – ATG4B protease inhibitors, retest, confirmation, biochemical, fluorescence, single concentration; shares compounds with ATG4B inhibitor; ATG4B protease fluorescent substrate cleavage assay; inhibition, % at 8.33 µM; actives 92% (n = 320); AID 504757, 2011; in the data active = inhibition above about 39%
PLA2 ctr – PLA2 enzyme inhibition, counter-screen for ATG4B inhibitor project, biochemical, single concentration, uHTS hits | purified PLA2, NBD-C6-HPC fluorescence, 45 min | AID 588402, 2011 | inhibition, % at 8.33 µM | shares compounds with ATG4B inhibitor | actives 66% (n = 1,600); in the data active = inhibition above about 50%
Target sequence (P04054 whole entry, looked up): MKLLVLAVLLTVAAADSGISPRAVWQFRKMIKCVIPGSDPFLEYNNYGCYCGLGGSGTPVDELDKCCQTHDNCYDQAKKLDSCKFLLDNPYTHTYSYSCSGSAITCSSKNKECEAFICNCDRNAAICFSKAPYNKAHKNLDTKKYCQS
* = called active by the depositor; . = no result shown. Compounds with a hit are over-represented: about 1.4% of the library has one in this group of screens.

SMILES | ATG4B inhibitor | TbMetRS inhib | UCH37 DUB inh | Rin1-Abl PPI inh | PLA2 ctr | others
Cc1cccc(OCC(=O)Nc2ccc(NC(=O)c3ccccc3)cc2)c1 | 2 | 0 | -1 | 1 | .
Cc1c(Cl)cccc1NC(=S)NCc1ccc(Cl)cc1 | 70* | 0 | -1 | -1 | 81*
COc1cc(OC)c(C2=NOC(C(=O)N3CCCc4ccccc43)C2)cc1Cl (stereo not given) | 14 | -1 | 1 | 1 | .
O=c1[nH]c2ccccc2cc1-c1nnn(-c2ccc(F)cc2)n1 | -1 | -1 | -2 | 1 | .
CN(C)S(=O)(=O)c1ccc2[nH]cc(/C=C/c3nc4ccccc4c(=O)n3-c3ccccc3)c2c1 | 42* | -1 | -104 | 3 | 9 | ATG4B conf=105*
CC1CCCCN1C(=O)COC(=O)c1cccc(NS(=O)(=O)c2ccccc2)c1 (stereo not given) | 1 | 0 | 6 | -2 | .
COc1ccccc1OCc1ccc(C(=O)n2nc(C)c(Cl)c2C)o1 | 75* | 0 | 0 | -2 | 77*
COC(=O)NNC(=O)COc1ccc(Cl)cc1 | 16 | -1 | 1 | 1 | .
COc1ccc(C=NNC(=O)CCc2c(C)n[nH]c2C)cc1OC | . | . | 3 | . | .
CCCCOc1ccc(-c2c(C#N)c(N)nc(SCC(N)=O)c2C#N)cc1 | 53* | -1 | -2 | -1 | 58*
COc1ccc(C(=O)N2CCCC(Nc3ccc(C(C)C)cc3)C2)c(OC)n1 (stereo not given) | 76* | 0 | 5 | -7 | 78*
Cc1noc(C)c1COc1ccc(C(=O)OCC(=O)NCc2ccccc2Cl)cc1 | 45* | 0 | 4 | 0 | 46 | ATG4B conf=64*
O=C(NC(=O)c1cccc(F)c1)OC[C@@H]1CCCN2CCCC[C@H]12 | -9 | 0 | 4 | 4 | .
Fc1ccccc1C1CC(c2ccco2)=Nc2ccccc2S1 (stereo not given) | 53* | -1 | 1 | -3 | 73*
NC(=O)/C(=C\c1ccccc1)NC(=O)/C=C/c1ccccc1 | 46* | 0 | 3 | 1 | 38 | ATG4B conf=76*
CCOC(=O)/C=C1\SCC(=O)N1CC(=O)NCCOC | 1 | -1 | -1 | 4 | .
NC(=O)c1ccc(Oc2ccc3c(c2)CCC3)c([N+](=O)[O-])c1 | 80* | 0 | . | 1 | 85*
NC(=O)/C(=C/c1ccco1)NC(=O)/C=C/c1ccccc1 | 50* | 0 | 8 | 1 | 68*
CCOC(=O)c1ccc(NC(=O)Nc2ccc3c4c(cccc24)C(=O)N3CC)cc1 | 11 | 0 | 3 | 2 | .
CSc1ncccc1C(=O)OCC(=O)NCc1cccs1 | -8 | 0 | 5 | 0 | .
Cc1ccc(CN(c2ccc(C(=O)N3CCc4ccccc4C3)cc2)S(C)(=O)=O)cc1 | 56* | 1 | 3 | -2 | 60*
O=C(CN1CCN(S(=O)(=O)c2ccc(Br)s2)CC1)NC1CCCCC1 | -2 | 0 | 1 | 0 | .
CC1(C)C2([N+](=O)[O-])CN(CCO)CC1([N+](=O)[O-])CN(CCO)C2 | -9 | -1 | 2 | 2 | .
Cc1csc(SCC(=O)Nc2nc3ccccc3s2)n1 | -5 | -1 | 5 | 0 | .
NC(=O)c1ccc(Oc2ccc(Cl)c3ccccc23)c([N+](=O)[O-])c1 | 62* | -1 | 4 | -1 | 54*
COc1ccccc1N(C(=O)CNC(=O)c1ccco1)C(C(=O)NC1CCCC1)c1ccco1 (stereo not given) | 1 | -1 | -1 | 2 | .
CCC(=O)N1CCN(c2nc(CC)nc3sc4c(c23)CCCC4)CC1 | 54* | -1 | 6 | 2 | 64*
O=C(Nc1nc(-c2cccs2)c(-c2cccs2)s1)C1CCCC1 | 50* | 0 | -6 | 1 | 60*
CCN1C(=O)/C(=C\c2cccs2)C(C(=O)OC)=C1C | 3 | 0 | 9 | -6 | .
